Experimental data taken from paper PMC2413043 (The Journal of Experimental Medicine, 2008).

Experiments:
Elk-1 = experiment: Phosphorylation of Elk-1 by immunoblot in RAW cells; assay type: cell-based, mouse; conditions: TSA 30 ng/ml 1 h and/or LPS 100 ng/ml 30 min
Procedure, shortened: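 RAW 264.7 cells grown in DME with 10% FBS were pretreated with TSA 30 ng/ml for 1 h, then given LPS 100 ng/ml for 30 min. Lysates were immunoblotted with phospho-specific antibodies to MAPK cascade members (phospho-MKK3/6, phospho-Elk-1).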

p38 [1] = experiment: Phosphorylation of p38 by immunoblot in RAW cells; assay type: cell-based, mouse; conditions: RAW cells pretreated 30 ng/ml TSA 1 h, 100 ng/ml LPS 30 min
Procedure, shortened: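 RAW 264.7 cells (DME, 10% FBS) pretreated with TSA 30 ng/ml for 1 h, then LPS 100 ng/ml for 30 min. Whole-cell lysates were immunoblotted with antibodies to phosphorylated and total forms of the MAPK in question.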

MKP-1-ERα and p38 = experiment: MKP-1-ERα/p38 interaction by co-immunoprecipitation in HeLa cells; assay type: cell-based; conditions: 4-HT, LPS and TSA 1 h
p38 [2] = experiment: Phospho-p38 in primary peritoneal macrophages; assay type: cell-based, mouse; conditions: LPS, TSA or both
Procedure, shortened: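 Resident (non-thioglycolate-elicited) peritoneal macrophages were collected by PBS lavage from WT and MKP-1−/− mice. Cells were stimulated with LPS, TSA or both, and lysates were immunoblotted for total and phospho-p38.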

TNF-α = TNF-α in media of primary macrophages by ELISA; assay type: cell-based, mouse; conditions: TSA and LPS, 4 h, n = 2 ± SD
Procedure, shortened: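 Primary peritoneal macrophages collected by PBS lavage from resting WT or MKP-1−/− mice, not thioglycolate-elicited; the mice were on a C57BL/6J background. Cells stimulated with TSA, LPS or both. After 4 h, TNF-α and IL-1β in the media were measured by ELISA; n = 2, mean ± SD.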

mouse liver = experiment: LPS-induced liver inflammation, histology; assay type: in vivo; conditions: hematoxylin and eosin
Procedure, shortened: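 Mice received saline (control) or TSA i.p. each day from day −2, then an i.p. LPS injection on day 0. Livers were harvested 2 h or 2 d after LPS, sectioned and stained with hematoxylin and eosin to assess leukocyte infiltration, edema and necrosis.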

MKP-1-ERα and ERK1 = experiment: MKP-1-ERα/ERK1 interaction by co-immunoprecipitation in HeLa cells; assay type: cell-based; conditions: His6-ERK1, LPS and TSA 1 h
Procedure, shortened: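 HeLa cells in DME with 10% FBS were co-transfected by Lipofectamine 2000 with MKP-1(WT)-ERα or MKP-1(K57R)-ERα plus His6-ERK1. Fusion expression was induced with 200 nM 4-hydroxytamoxifen, then cells were treated with LPS and TSA for 1 h. Lysates were immunoprecipitated and immunoblotted with anti-ERα (MKP-1 tag) and anti-His6 (ERK1 tag).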

phospho-ERK1 = assay type: cell-based; conditions: MKP-1 immunoprecipitated from RAW cells treated with LPS and TSA 4 h
Procedure, shortened: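 RAW 264.7 cells grown in DME with 10% FBS were treated with LPS plus TSA, or with control, for 4 h. Endogenous MKP-1 was immunoprecipitated from the lysates and incubated with recombinant phospho-p38 or phospho-ERK1. Remaining phosphorylation was detected by immunoblotting with phospho-p38 or phospho-ERK antibodies. The amount of phospho-substrate added was shown as an input lane.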

IL-1β = experiment: Serum IL-1β by ELISA in LPS-treated mice; assay type: in vivo, mouse; conditions: TSA daily from day −2, LPS day 0, serum 2 h after LPS, n = 2 ± SD
TNF-α, IL-6, and IL-1β = experiment: Inflammatory cytokine RNA levels by Northern blotting in RAW cells; assay type: cell-based, mouse; conditions: RAW cells treated with LPS and TSA 4 h
Procedure, shortened: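 RAW 264.7 cells (DME, 10% FBS) treated with LPS and TSA for 4 h. Total RNA was isolated with TRIZOL and analysed by Northern blotting with probes for TNF-α, IL-1β and IL-6, with GAPDH as loading control.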

NOS2 [3] = experiment: NOS2 expression in RAW cells with MKP-1 siRNA or control siRNA; assay type: cell-based, mouse; conditions: LPS and TSA
Procedure, shortened: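 RAW 264.7 cells were stably transfected with vectors encoding siRNA hairpins against MKP-1 nucleotides 67–85 or 743–761, or with a control hairpin. Knockdown in the isolated clones was confirmed by MKP-1 immunoblot. Clones were treated with LPS and TSA, and lysates were immunoblotted for NOS2 and MAPK family members.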

NOS2 [4] = experiment: NOS2 protein levels by immunoblot in RAW cells; assay type: cell-based, mouse; conditions: RAW cells
Procedure, shortened: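 RAW 264.7 cells were handled in two ways. For agonist response, cells were exposed to the TLR agonists PGN, poly(I:C), LPS or E. coli for 16 h, with or without TSA. For TSA dose-response, cells were pretreated with increasing TSA for 1 h, then given LPS 100 ng/ml for 6 h, with ERα as the blot control. In both, lysates were immunoblotted for NOS2.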

SMILES: CC(/C=C/C(=O)NO)=C\[C@@H](C)C(=O)c1ccc(N(C)C)cc1 [TSA, trichostatin A]
- phosphorylation of Elk-1 (Elk-1): decreases phosphorylation of p38 and Elk-1
- LPS-induced phosphorylation of p38 (p38 [1]): decreases phosphorylation of p38
- interaction between mutant MKP-1(K57R) and p38 (MKP-1-ERα and p38; MKP-1(K57R)-ERα): not able to affect the interaction between mutant MKP-1(K57R) and p38
- interaction between MKP-1(WT) and p38 (MKP-1-ERα and p38; MKP-1(WT)-ERα): increases the interaction between MKP-1(WT) and p38
- phospho-p38, WT vs MKP-1−/− primary macrophages (p38 [2]): only suppresses phospho-p38 in macrophages from WT mice, not in macrophages from MKP-1^−/− mice
- suppression of TNF-α, MKP-1−/− macrophages (TNF-α): 27%
- suppression of TNF-α, WT macrophages (TNF-α): 87%
- LPS-induced leukocyte infiltration / inflammation in liver (mouse liver; livers 2 h after LPS): decreases LPS-induced inflammation
- LPS-induced hepatocyte edema and necrosis (mouse liver; livers 2 d after LPS): limits LPS-induced hepatocyte edema and necrosis
- interaction of ERK1 and MKP-1 (WT vs mutant K57R) (MKP-1-ERα and ERK1): increases the interaction of ERK1 and WT, but not mutant, MKP-1 in cells
- removal of phosphate from recombinant phospho-ERK1 by MKP-1 (phospho-ERK1): removes more phosphate from recombinant phospho-ERK1 than MKP-1 from control cells
- decrease of serum IL-1β, MKP-1−/− mice (IL-1β): 21%
- expression of IL-1β (TNF-α, IL-6, and IL-1β): inhibits
- expression of IL-6 (TNF-α, IL-6, and IL-1β): inhibits
- expression of TNF-α (TNF-α, IL-6, and IL-1β): inhibits
- LPS-induced NOS2 expression, control vs MKP-1 siRNA cells (NOS2 [3]): decreases LPS-induced NOS2 expression in control cells, but not in cells with decreased MKP-1
- NOS2 expression activated by TLR agonists (LPS, E. coli, PGN, dsRNA) (NOS2 [4]; TLR agonist 16 h, effect of TSA): inhibits expression of NOS2 activated by each of these four TLR activators
- NOS2 steady-state protein levels (NOS2 [4]; TSA pretreatment 1 h, LPS 6 h): decreases NOS2 steady-state protein levels
